Data: ChEMBL document CHEMBL4270548, “Discovery of a potent glucokinase activator with a favorable liver and pancreas distribution pattern for the treatment of type 2 diabetes mellitus” (Eur J Med Chem, 2018)

Legend:
[1] = AUC (0 to 1.5 hrs) in C57BL/6J mouse liver at 30 mg/kg, po administered as single dose by LC/MS/MS analysis; format: ADME, organism-based; design: dose 30 mg/kg, time < 1.5 hr, route oral; conditions: in vivo
[2] = Ratio of AUC (0 to 1.5 hrs) in C57BL/6J mouse liver to pancreas at 10 mg/kg, po administered as single dose by LC/MS/MS analysis; format: ADME, organism-based; conditions: in vivo
[3] = Ratio of AUC (0 to 1.5 hrs) in C57BL/6J mouse liver to plasma at 30 mg/kg, po administered as single dose by LC/MS/MS analysis; format: ADME, organism-based; conditions: liver and plasma, read-out: Ratio AUC
Mus musculus [4] = experiment: Toxicity in ob/ob mouse assessed as effect on hepatic tryglyceride level at 10 to 30 mg/kg, po bid administered for 28 days measured up to post last dose; format: organism-based; conditions: in vivo, 672 h
How it was run: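 Male ob/ob mice (9 weeks) dosed orally twice daily for 4 weeks, vehicle 0.5% MC. Plasma glucose measured by portable glucometer at 2 and 4 weeks. Liver TG assessed at the end of treatment. Mean ± SEM (n = 10), Dunnett's test versus vehicle.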

[5] = AUC (0 to 1.5 hrs) in C57BL/6J mouse plasma at 10 mg/kg, po administered as single dose by LC/MS/MS analysis; format: ADME, organism-based; design: time < 1.5 hr, dose 10 mg/kg, route oral
[6] = AUC (0 to 1.5 hrs) in C57BL/6J mouse pancreas at 30 mg/kg, po administered as single dose by LC/MS/MS analysis; format: ADME, organism-based; design: time < 1.5 hr, dose 30 mg/kg, route oral; conditions: in vivo
[7] = Ratio of AUC (0 to 1.5 hrs) in C57BL/6J mouse liver to pancreas at 100 mg/kg, po administered as single dose by LC/MS/MS analysis; format: ADME, organism-based; conditions: in vivo
How it was run: (§1)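 Overnight-fasted male C57BL/6J mice (8 weeks) given a single oral dose (10, 30 or 100 mg/kg) in 0.1 w/v% Tween80 / 0.5 w/v% MC. Plasma taken via postcaval vein, liver and pancreas dissected and homogenized at 0.5, 1 and 1.5 h. LC/MS/MS with internal standard after acetonitrile/methanol extraction. AUC0-1.5h by trapezoidal rule, mean ± SD (n = 3). Kp = AUCtissue/AUCplasma. L/P = AUCliver/AUCpancreas.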

[8] = AUC (0 to 1.5 hrs) in C57BL/6J mouse pancreas at 100 mg/kg, po administered as single dose by LC/MS/MS analysis; format: ADME, organism-based; design: time < 1.5 hr, dose 100 mg/kg, route oral; conditions: in vivo; how it was run: as §1
[9] = Terminal half life in ICR mouse at 2 mg/kg, iv administered as single dose by LC/MS/MS analysis; format: ADME, organism-based; conditions: in vivo, read-out: beta t1/2 (converted)
How it was run: (§2)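 Male ICR mice (8 weeks) fasted overnight and fed 7 h post-dose. Dosing was either a single IV dose of 2 mg/kg in saline or a single oral dose of 10 mg/kg in 0.5 w/v% MC. Orbital plexus blood was taken under anesthesia at serial times to 24 h. Plasma was extracted with acetonitrile/methanol plus internal standard and quantified by LC/MS/MS.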

[10] = Oral bioavailability in ICR mouse at 10 mg/kg administered as single dose by LC/MS/MS analysis; format: ADME, organism-based; conditions: in vivo; how it was run: as §2
[11] = Ratio of AUC (0 to 1.5 hrs) in C57BL/6J mouse pancreas to plasma at 30 mg/kg, po administered as single dose by LC/MS/MS analysis; format: ADME, organism-based; conditions: pancreas and plasma, read-out: Ratio AUC
[12] = Ratio of AUC (0 to 1.5 hrs) in C57BL/6J mouse liver to plasma at 10 mg/kg, po administered as single dose by LC/MS/MS analysis; format: ADME, organism-based; conditions: liver and plasma, read-out: Ratio AUC
[13] = Terminal half life in ICR mouse at 10 mg/kg, po administered as single dose by LC/MS/MS analysis; format: ADME, organism-based; conditions: in vivo, read-out: beta t1/2 (converted); how it was run: as §2
[14] = Ratio of AUC (0 to 1.5 hrs) in C57BL/6J mouse liver to pancreas at 30 mg/kg, po administered as single dose by LC/MS/MS analysis; format: ADME, organism-based; conditions: in vivo
[15] = Clearance in ICR mouse plasma at 2 mg/kg, iv administered as single dose by LC/MS/MS analysis; format: ADME, organism-based; how it was run: as §2
[16] = AUC (0 to 1.5 hrs) in C57BL/6J mouse plasma at 100 mg/kg, po administered as single dose by LC/MS/MS analysis; format: ADME, organism-based; design: time < 1.5 hr, dose 100 mg/kg, route oral; how it was run: as §1
[17] = Tmax in ICR mouse at 10 mg/kg, po administered as single dose by LC/MS/MS analysis; format: ADME, organism-based; conditions: in vivo; how it was run: as §2
[18] = AUC (0 to 1.5 hrs) in C57BL/6J mouse plasma at 30 mg/kg, po administered as single dose by LC/MS/MS analysis; format: ADME, organism-based; design: dose 30 mg/kg, time < 1.5 hr, route oral
[19] = Ratio of AUC (0 to 1.5 hrs) in C57BL/6J mouse liver to plasma at 100 mg/kg, po administered as single dose by LC/MS/MS analysis; format: ADME, organism-based; conditions: liver and plasma, read-out: Ratio AUC; how it was run: as §1
[20] = Cytotoxicity against rat primary hepatocytes assessed as reduction in cell viability after 24 hrs by AlamarBlue assay; format: cell-based, Hepatocyte
How it was run: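 Hepatocytes isolated from male SD rats (7 weeks) by two-step collagenase perfusion. Seeded at 2–3×10^4/well on collagen in modified WE medium with 10% FBS, dexamethasone and insulin, switched to serum-free medium at 4 h. At 20–24 h exposed 24 h to 1–100 µM final, 1% DMSO vehicle. Viability read by alamarBlue.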

[21] = AUC (0 to infinity) in ICR mouse at 10 mg/kg, po administered as single dose by LC/MS/MS analysis; format: ADME, organism-based; design: dose 10 mg/kg, route oral, time infinity; conditions: in vivo; how it was run: as §2
[22] = Cmax in ICR mouse at 10 mg/kg, po administered as single dose by LC/MS/MS analysis; format: ADME, organism-based; design: dose 10 mg/kg, route oral; conditions: in vivo; how it was run: as §2
Mus musculus [23] = experiment: Toxicity in C57BL/6J mouse assessed as hypoglycemia at <100 mg/kg, po measured up to 300 mins by glucometric method; format: organism-based; conditions: in vivo, 5 h
How it was run: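 Male C57BL/6J mice (8 weeks) fasted 2 h and dosed orally at time 0 (n = 8/group). Tail vein glucose measured by glucometer at 0, 60, 120, 180, 240 and 300 min. Hypoglycemia defined as plasma glucose < 60 mg/dL. Mean ± SEM, Dunnett's test.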

[24] = Volume of distribution at steady state in ICR mouse at 2 mg/kg, iv administered as single dose by LC/MS/MS analysis; format: ADME, organism-based; conditions: in vivo, read-out: Vdss; how it was run: as §2
[25] = Primary phase half life in ICR mouse at 2 mg/kg, iv administered as single dose by LC/MS/MS analysis; format: ADME, organism-based; conditions: in vivo, read-out: alphat1/2 (converted); how it was run: as §2
[26] = AUC (0 to 1.5 hrs) in C57BL/6J mouse liver at 100 mg/kg, po administered as single dose by LC/MS/MS analysis; format: ADME, organism-based; design: time < 1.5 hr, dose 100 mg/kg, route oral; conditions: in vivo; how it was run: as §1
[27] = Cytotoxicity against CHOK1 cells assessed as reduction in cell viability after 24 hrs by WST1 assay; format: cell-based, Cricetulus griseus; conditions: chinese hamster, CHO-K1 cells
How it was run: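 CHO-K1 cells plated at 6000/well in Ham's F12K with 2% FBS and 1 mM L-glutamine plus antibiotics, incubated overnight at 37 °C, 5% CO2. Exposed 24 h to compound at 1–100 µM final, with 1% DMSO vehicle and benzbromarone positive control. Viability read by WST-1.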

[28] = Ratio of AUC (0 to 1.5 hrs) in C57BL/6J mouse pancreas to plasma at 100 mg/kg, po administered as single dose by LC/MS/MS analysis; format: ADME, organism-based; conditions: pancreas and plasma, read-out: Ratio AUC; how it was run: as §1
[29] = AUC (0 to 1.5 hrs) in C57BL/6J mouse liver at 10 mg/kg, po administered as single dose by LC/MS/MS analysis; format: ADME, organism-based; design: time < 1.5 hr, dose 10 mg/kg, route oral; conditions: in vivo
[30] = AUC (0 to infinity) in ICR mouse at 2 mg/kg, iv administered as single dose by LC/MS/MS analysis; format: ADME, organism-based; design: dose 2 mg/kg, route intravenous, time infinity; conditions: in vivo; how it was run: as §2
[31] = AUC (0 to 1.5 hrs) in C57BL/6J mouse pancreas at 10 mg/kg, po administered as single dose by LC/MS/MS analysis; format: ADME, organism-based; design: dose 10 mg/kg, time < 1.5 hr, route oral; conditions: in vivo
[32] = Ratio of AUC (0 to 1.5 hrs) in C57BL/6J mouse pancreas to plasma at 10 mg/kg, po administered as single dose by LC/MS/MS analysis; format: ADME, organism-based; conditions: pancreas and plasma, read-out: Ratio AUC
[33] = target: Voltage-gated inwardly rectifying potassium channel KCNH2 (Homo sapiens, UniProt Q12809); experiment: Inhibition of human ERG expressed in HEK293 cells at -80 holding potential by whole patch clamp assay; format: cell-based
How it was run: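 Whole-cell patch clamp on HEK293 stably expressing hERG, perfused at 26.0 ± 2.0 °C. Holding potential −80 mV. Steps to −40 to +20 mV for 1.5 s, then −50 mV for 1.5 s, repeated every 15 s. Concentrations 3–300 µM, 0.1% DMSO vehicle, E-4031 positive control.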

Voltage-gated inwardly rectifying potassium channel KCNH2, sequence (Q12809 whole entry, the tested form may be a part): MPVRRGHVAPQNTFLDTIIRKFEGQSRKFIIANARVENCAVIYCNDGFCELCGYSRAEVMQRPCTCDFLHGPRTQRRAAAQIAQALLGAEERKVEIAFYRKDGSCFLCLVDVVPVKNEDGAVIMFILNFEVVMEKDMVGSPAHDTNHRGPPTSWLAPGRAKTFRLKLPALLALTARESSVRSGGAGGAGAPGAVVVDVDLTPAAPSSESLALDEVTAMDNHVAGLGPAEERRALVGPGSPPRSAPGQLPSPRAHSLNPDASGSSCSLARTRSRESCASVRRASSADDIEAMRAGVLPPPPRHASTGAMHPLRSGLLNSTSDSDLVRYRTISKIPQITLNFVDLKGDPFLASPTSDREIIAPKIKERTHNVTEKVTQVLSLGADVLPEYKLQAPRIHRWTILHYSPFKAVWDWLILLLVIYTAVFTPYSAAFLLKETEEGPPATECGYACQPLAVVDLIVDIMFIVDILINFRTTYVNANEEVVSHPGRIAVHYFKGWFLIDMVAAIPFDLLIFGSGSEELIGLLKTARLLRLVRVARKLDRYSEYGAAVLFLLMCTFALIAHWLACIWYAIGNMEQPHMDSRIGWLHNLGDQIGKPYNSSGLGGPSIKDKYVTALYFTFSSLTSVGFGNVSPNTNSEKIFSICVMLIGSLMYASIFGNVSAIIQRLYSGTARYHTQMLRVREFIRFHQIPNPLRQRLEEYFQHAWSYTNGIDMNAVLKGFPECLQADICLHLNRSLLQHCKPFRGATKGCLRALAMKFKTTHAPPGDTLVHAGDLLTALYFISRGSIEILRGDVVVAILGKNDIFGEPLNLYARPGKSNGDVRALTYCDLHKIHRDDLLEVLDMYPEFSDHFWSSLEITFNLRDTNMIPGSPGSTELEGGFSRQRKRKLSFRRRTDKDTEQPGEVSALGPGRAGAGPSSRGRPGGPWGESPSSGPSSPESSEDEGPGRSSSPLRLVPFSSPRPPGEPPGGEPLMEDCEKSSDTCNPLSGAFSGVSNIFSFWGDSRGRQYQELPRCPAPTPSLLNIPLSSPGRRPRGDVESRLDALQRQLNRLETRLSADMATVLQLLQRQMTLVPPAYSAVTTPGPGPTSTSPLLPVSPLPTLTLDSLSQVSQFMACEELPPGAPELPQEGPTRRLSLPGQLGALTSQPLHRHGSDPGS

- AUC [1]: 32300 ng·h/g
- Ratio AUC [2]: 20.6
- Kp [3]: 1.6
- AUC(0-t) at 1.5 h [5]: 6750 ng·h/mL
- AUC [6]: 1430 ng·h/g
- Ratio AUC [7]: 14
- AUC [8]: 10500 ng·h/g
- half-life [9]: 1.6 h
- bioavailability [10]: 20%
- Kp [11]: 0.081
- Kp [12]: 1.3
- half-life [13]: 2 h
- Ratio AUC [14]: 22.5
- clearance [15]: 3.88 mL/min/kg
- AUC(0-t) at 1.5 h [16]: 86900 ng·h/mL
- Tmax [17]: 0.25 h
- AUC(0-t) at 1.5 h [18]: 17700 ng·h/mL
- Kp [19]: 1.7
- AUC(0-inf) [21]: 8600 ng·h/mL
- Cmax [22]: 3020 ng/mL
- Vd [24]: 0.31 L/kg
- half-life [25]: 0.47 h
- AUC [26]: 148000 ng·h/g
- Kp [28]: 0.12
- AUC [29]: 8910 ng·h/g
- AUC(0-inf) [30]: 8580 ng·h/mL
- AUC [31]: 433 ng·h/g
- Kp [32]: 0.064
Compound: CCN(CC(=O)O)CC(=O)N1CCC[C@H]1c1cc(C(=O)Nc2ncc(F)s2)c(C)s1
- Activity (Mus musculus [4]): Non-Toxic
- CC50 at 24 h [20]: > 100 µM
- Activity (Mus musculus [23]): Non-Toxic
- CC50 at 24 h [27]: > 100 µM
- IC50 [33]: > 300 µM
